Experimental data as given in ChEMBL document CHEMBL2380302, “Synthesis of 3-O-propargylated betulinic acid and its 1,2,3-triazoles as potential apoptotic agents” (Eur J Med Chem, 2013).
Activity calls are given as the source filed them. The calls are words filed in the database; no cut-off is given here.

Experiments:
HL-60 [1] = assay: Induction of apoptosis in human HL60 cells assessed as DNA ladder formation at 5 uM after 6 hrs by DNA agarose gel electrophoresis; type: functional, cell-based
Method in brief: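 HL-60 cells (2 × 10⁶/well/2 mL) were treated at 5 µM for 6 h, then pelleted and washed in PBS. DNA was extracted with phenol:chloroform:isoamyl alcohol and ethanol-precipitated. It was run on 1% agarose in TAE at 80 V for 1.5 h.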

THP-1 [2] = assay: Inhibition of cell migration in human THP1 cells at 1 to 30 uM after 24 hrs by wound-healing assay; type: functional, cell-based
Method in brief: (§1)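 THP-1 monolayers (3×10⁵ cells/mL/well) were scratched with a pipette tip and washed three times with PBS. Test samples were added for 24 h, then fresh medium was added until the control wound healed. Wounds were imaged with a 10× objective at 0 h and 24 h. Migration was quantified as the distance between wound edges.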

HCT-15 [3] = assay: Cytotoxicity against human HCT15 cells at 30 uM after 48 hrs by SRB assay; type: functional; settings: HCT-15, 48 h, read-out: GI
SF-295 [4] = assay: Cytotoxicity against human SF295 cells after 48 hrs by SRB assay; type: functional, cell-based; settings: SF-295, 48 h
A549 [5] = assay: Cytotoxicity against human A549 cells at 30 uM after 48 hrs by SRB assay; type: functional; settings: A549, 48 h, read-out: GI
MCF7 [6] = assay: Cytotoxicity against human MCF7 cells after 48 hrs by SRB assay; type: functional, cell-based; settings: MCF7, 48 h
CV-1 = assay: Induction of apoptosis in african green monkey CV1 cells assessed as DNA ladder formation at 10 to 60 uM after 24 hrs by DNA agarose gel electrophoresis; type: cell-based; settings: chlorocebus aethiops, cv-1, 24 h
Method in brief: (§2)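 DNA fragmentation assay in HL-60 cells (2 × 10⁶ cells/well) or CV-1 cells, treated for 24 h. Cells were lysed in Tris–HCl pH 8.0/NaCl/EDTA/Triton X-100 with proteinase K (200 µg/mL) at 50 °C for 1 h, then DNase-free RNase for 90 min. DNA was phenol:chloroform extracted and ethanol precipitated. Gels were 1% agarose in TAE at 80 V for 1.5 h. Camptothecin (5 µM, 6 h) served as positive control in HL-60.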

HL-60 [7] = assay: Cytotoxicity against human HL60 cells after 48 hrs by SRB assay; type: functional, cell-based; settings: HL-60, 48 h
A549 [8] = assay: Cytotoxicity against human A549 cells at 10 uM after 48 hrs by SRB assay; type: functional; settings: A549, 48 h, read-out: GI
SF-295 [9] = assay: Cytotoxicity against human SF295 cells at 50 uM after 48 hrs by SRB assay; type: functional; settings: SF-295, 48 h, read-out: GI
HL-60 [10] = assay: Induction of apoptosis in human HL60 cells assessed as DNA ladder formation at 20 to 30 uM after 24 hrs by DNA agarose gel electrophoresis; type: functional, cell-based; method in brief: as §2
PC-3 [11] = assay: Cytotoxicity against human PC3 cells at 30 uM after 48 hrs by SRB assay; type: functional; settings: PC-3, 48 h, read-out: GI
HEp-2 [12] = assay: Cytotoxicity against human Hep2 cells at 50 uM after 48 hrs by SRB assay; type: functional; settings: HEp-2, 48 h, read-out: GI
THP-1 [13] = assay: Cytotoxicity against human THP1 cells at 50 uM after 48 hrs by SRB assay; type: functional; settings: THP-1, 48 h, read-out: GI
HEp-2 [14] = assay: Cytotoxicity against human Hep2 cells after 48 hrs by SRB assay; type: functional, cell-based; settings: HEp-2, 48 h
A549 [15] = assay: Cytotoxicity against human A549 cells at 50 uM after 48 hrs by SRB assay; type: functional; settings: A549, 48 h, read-out: GI
SF-295 [16] = assay: Cytotoxicity against human SF295 cells at 10 uM after 48 hrs by SRB assay; type: functional; settings: SF-295, 48 h, read-out: GI
SF-295 [17] = assay: Cytotoxicity against human SF295 cells at 30 uM after 48 hrs by SRB assay; type: functional; settings: SF-295, 48 h, read-out: GI
HCT-15 [18] = assay: Cytotoxicity against human HCT15 cells after 48 hrs by SRB assay; type: functional, cell-based; settings: HCT-15, 48 h
DU-145 [19] = assay: Cytotoxicity against human DU145 cells at 50 uM after 48 hrs by SRB assay; type: functional; settings: DU-145, 48 h, read-out: GI
MCF7 [20] = assay: Cytotoxicity against human MCF7 cells at 30 uM after 48 hrs by SRB assay; type: functional; settings: MCF7, 48 h, read-out: GI
DU-145 [21] = assay: Cytotoxicity against human DU145 cells at 30 uM after 48 hrs by SRB assay; type: functional; settings: DU-145, 48 h, read-out: GI
THP-1 [22] = assay: Cytotoxicity against human THP1 cells after 48 hrs by SRB assay; type: functional, cell-based; settings: THP-1, 48 h
A549 [23] = assay: Cytotoxicity against human A549 cells after 48 hrs by SRB assay; type: functional, cell-based; settings: A549, 48 h
HCT-15 [24] = assay: Cytotoxicity against human HCT15 cells at 50 uM after 48 hrs by SRB assay; type: functional; settings: HCT-15, 48 h, read-out: GI
PC-3 [25] = assay: Cytotoxicity against human PC3 cells at 50 uM after 48 hrs by SRB assay; type: functional; settings: PC-3, 48 h, read-out: GI
THP-1 [26] = assay: Cytotoxicity against human THP1 cells at 30 uM after 48 hrs by SRB assay; type: functional; settings: THP-1, 48 h, read-out: GI
DU-145 [27] = assay: Cytotoxicity against human DU145 cells after 48 hrs by SRB assay; type: functional, cell-based; settings: DU-145, 48 h
PC-3 [28] = assay: Cytotoxicity against human PC3 cells after 48 hrs by SRB assay; type: functional, cell-based; settings: PC-3, 48 h
MCF7 [29] = assay: Cytotoxicity against human MCF7 cells at 10 uM after 48 hrs by SRB assay; type: functional; settings: MCF7, 48 h, read-out: GI
HEp-2 [30] = assay: Cytotoxicity against human Hep2 cells at 30 uM after 48 hrs by SRB assay; type: functional; settings: HEp-2, 48 h, read-out: GI
HCT-15 [31] = assay: Cytotoxicity against human HCT15 cells at 10 uM after 48 hrs by SRB assay; type: functional; settings: HCT-15, 48 h, read-out: GI
HL-60 [32] = assay: Cytotoxicity against human HL60 cells at 50 uM after 48 hrs by SRB assay; type: functional; settings: HL-60, 48 h, read-out: GI
HL-60 [33] = assay: Cytotoxicity against human HL60 cells at 10 uM after 48 hrs by SRB assay; type: functional; settings: HL-60, 48 h, read-out: GI
HL-60 [34] = assay: Cytotoxicity against human HL60 cells at 30 uM after 48 hrs by SRB assay; type: functional; settings: HL-60, 48 h, read-out: GI
HL-60 [35] = assay: Induction of apoptosis in human HL60 cells assessed as change in mitochondrial membrane potential after 24 hrs using rhodamine-123 staining by fluorescence based confocal microscopy analysis; type: functional, cell-based
Method in brief: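 HL-60 cells (6 × 10⁴/mL/well) were treated for 24 h. Rhodamine-123 (1 µM) was added in serum-free medium 30 min before the end, in the dark. Cells were then washed and resuspended in PBS. Fluorescence loss was viewed by confocal microscopy with 488 nm laser excitation. Each experiment was done twice.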

HL-60 [36] = assay: Induction of apoptosis in human HL60 cells assessed as DNA ladder formation after 24 hrs by DNA agarose gel electrophoresis; type: functional; method in brief: as §2
THP-1 [37] = assay: Cytotoxicity against human THP1 cells at 10 uM after 48 hrs by SRB assay; type: functional; settings: THP-1, 48 h, read-out: GI
THP-1 [38] = assay: Inhibition of colony formation in human THP1 cells using crystal violet staining after 24 hrs by clonogenic assay; type: functional, cell-based
Method in brief: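 THP-1 cells from log-phase culture were plated at clonogenic dilution. After 24 h they were treated for 24 h, then incubated for at least six potential divisions (colonies >50 cells). Colonies were fixed and stained with 6% glutaraldehyde plus 0.5% crystal violet for 30 min, washed with water and air-dried.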

THP-1 [39] = assay: Inhibition of cell invasion in human THP1 cells at 1 to 30 uM after 24 hrs by wound-healing assay; type: functional, cell-based; method in brief: as §1
MCF7 [40] = assay: Cytotoxicity against human MCF7 cells at 50 uM after 48 hrs by SRB assay; type: functional; settings: MCF7, 48 h, read-out: GI
PC-3 [41] = assay: Cytotoxicity against human PC3 cells at 10 uM after 48 hrs by SRB assay; type: functional; settings: PC-3, 48 h, read-out: GI
HEp-2 [42] = assay: Cytotoxicity against human Hep2 cells at 10 uM after 48 hrs by SRB assay; type: functional; settings: HEp-2, 48 h, read-out: GI
DU-145 [43] = assay: Cytotoxicity against human DU145 cells at 10 uM after 48 hrs by SRB assay; type: functional; settings: DU-145, 48 h, read-out: GI

CC[C@@]1(O)C(=O)OCc2c1cc1n(c2=O)Cc2cc3ccccc3nc2-1
Activity (HL-60 [1]): Active

C=C(C)[C@@H]1CC[C@]2(C(=O)O)CC[C@]3(C)[C@H](CC[C@@H]4[C@@]5(C)CC[C@H](OCc6cn(-c7ccccc7C#N)nn6)C(C)(C)[C@@H]5CC[C@]43C)[C@@H]12
inhibition (THP-1 [2]): Active
inhibition of growth at 30 µM (HCT-15 [3]): 61%
IC50 (SF-295 [4]): 15 µM
inhibition of growth at 30 µM (A549 [5]): 74%
IC50 (MCF7 [6]): 4.8 µM
Activity (CV-1): Non-toxic
IC50 (HL-60 [7]): 2.5 µM
inhibition of growth at 10 µM (A549 [8]): 60%
inhibition of growth at 50 µM (SF-295 [9]): 71%
Activity (HL-60 [10]): Active
inhibition of growth at 30 µM (PC-3 [11]): 71%
inhibition of growth at 50 µM (HEp-2 [12]): 68%
inhibition of growth at 50 µM (THP-1 [13]): 92%
IC50 (HEp-2 [14]): 12 µM
inhibition of growth at 50 µM (A549 [15]): 79%
inhibition of growth at 10 µM (SF-295 [16]): 45%
inhibition of growth at 30 µM (SF-295 [17]): 66%
IC50 (HCT-15 [18]): 20 µM
inhibition of growth at 50 µM (DU-145 [19]): 84%
inhibition of growth at 30 µM (MCF7 [20]): 81%
inhibition of growth at 30 µM (DU-145 [21]): 65%
IC50 (THP-1 [22]): 4.5 µM
IC50 (A549 [23]): 5 µM
inhibition of growth at 50 µM (HCT-15 [24]): 89%
inhibition of growth at 50 µM (PC-3 [25]): 86%
inhibition of growth at 30 µM (THP-1 [26]): 89%
IC50 (DU-145 [27]): 18 µM
IC50 (PC-3 [28]): 14 µM
inhibition of growth at 10 µM (MCF7 [29]): 60%
inhibition of growth at 30 µM (HEp-2 [30]): 59%
inhibition of growth at 10 µM (HCT-15 [31]): 40%
inhibition of growth at 50 µM (HL-60 [32]): 98%
inhibition of growth at 10 µM (HL-60 [33]): 65%
inhibition of growth at 30 µM (HL-60 [34]): 90%
Activity (HL-60 [35]): Dose-dependent effect
Activity (HL-60 [36]): Dose-dependent effect
MED (HL-60 [36]): 20 µM
inhibition of growth at 10 µM (THP-1 [37]): 50%
inhibition (THP-1 [38]): Dose-dependent effect
inhibition (THP-1 [39]): Active
inhibition of growth at 50 µM (MCF7 [40]): 97%
inhibition of growth at 10 µM (PC-3 [41]): 34%
inhibition of growth at 10 µM (HEp-2 [42]): 45%
inhibition of growth at 10 µM (DU-145 [43]): 32%
